# From ChEMBL document CHEMBL2093137, “WHO-TDR NTD Screening”
# Legend:
# [1] = system: Trypanosoma cruzi; assay: WHO-TDR: Chagas disease; type: functional, organism-based, Homo sapiens; conditions: MRC5
# Procedure, shortened: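 Each IC50 reflects antiparasitic potency against intracellular amastigotes of Trypanosoma cruzi Tulahuen CL2 beta-galactosidase strain. These were cultured in MRC-5SV2 human lung fibroblasts and exposed to a 10,000-compound diverse Life Chemicals library screened according to published standard procedures with a reference drug as positive control.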
# [2] = system: Trypanosoma brucei brucei; assay: WHO-TDR: Human African Trypanosomiasis (HAT); type: functional, organism-based; conditions: Squib-427
# Procedure, shortened: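 A diverse library of 10,000 compounds from Life Chemicals, filtered for drug-likeness and reactive groups, was screened against bloodstream forms of Trypanosoma brucei Squib 427 strain in a whole-organism assay. Previously published standard procedures were followed, with reference drugs serving as positive controls. Antiparasitic potency is given as IC50.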
# [3] = system: Leishmania infantum; assay: WHO-TDR: Leishmaniasis; type: functional, organism-based, Mus musculus; conditions: Macrophage
# Procedure, shortened: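 A diverse library of 10,000 compounds from Life Chemicals, filtered for drug-likeness and reactive groups, was screened against whole organisms. The targets were intracellular amastigotes of Leishmania infantum MHOM/MA(BE)/67 growing in murine peritoneal macrophages. Previously published standard procedures were followed, with a reference drug as positive control. Antiparasitic potency is given as IC50.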
# [4] = system: Brugia malayi; assay: WHO-TDR: Lymphatic Filariasis; type: functional; parameters: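 tested at 10 µM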
# Procedure, shortened: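 In a whole-organism assay, Brugia malayi microfilariae were screened against a diverse Life Chemicals library that had been filtered for drug-likeness and reactive groups. That library comprised 10,000 compounds. Activity is expressed as percent inhibition and as IC50.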
# [5] = system: Plasmodium falciparum K1; assay: WHO-TDR: Malaria; type: functional, organism-based, Homo sapiens; conditions: Erythrocyte
# Procedure, shortened: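 A diverse library of 10,000 compounds from Life Chemicals, filtered for drug-likeness and reactive groups, was screened against the intra-erythrocytic Plasmodium falciparum K1 strain in human red blood cells. Previously published standard procedures were followed, with a reference drug as positive control. Antiplasmodial potency is given as IC50.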
# [6] = WHO-TDR: Cytotoxicity; type: toxicity, cell-based; conditions: human, MRC5 cells
# [7] = system: Onchocerca lienalis; assay: WHO-TDR: Onchocerciasis; type: functional; parameters: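 at 12.5 µM on microfilariae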
# Procedure, shortened: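 Microfilariae of Onchocerca ochengi or Onchocerca lienalis, animal pathogens standing in for the human parasite, were exposed to compounds in a whole-organism screen. The compounds came from a 10,000-compound diverse Life Chemicals library filtered for drug-likeness and reactive groups. Results are expressed as percent inhibition and IC50.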
# [8] = system: Schistosoma mansoni; assay: WHO-TDR: Schistosomiasis; type: functional; parameters: concentration or dose not given beside the values
# Procedure, shortened: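 In this whole-organism assay, larval and/or adult worms of Schistosoma mansoni (Puerto Rican strain) were exposed to compounds from a diverse Life Chemicals library of 10,000 members. A reference drug served as positive control. Activity is stated as percent inhibition and IC50.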
Compound,IC50 [1],IC50 [2],IC50 [3],% Inhibition [4],IC50 [5],IC50 [6],% Inhibition [7],% Inhibition [8]
Cc1cccc(-c2nc(CCNC(=O)c3ccco3)cs2)c1,2.46 µg/mL,0.307 µg/mL,3.95 µg/mL,0%,6.12 µg/mL,4.35 µg/mL,0%,0%
COc1ccc(Cl)c2sc(N(CCCN(C)C)C(=O)c3ccco3)nc12,1.36 µg/mL,4.08 µg/mL,0.418 µg/mL,0%,> 12.9 µg/mL,4.17 µg/mL,0%,0%
CCc1ccccc1-n1c(C)cn2c3c(=O)n(CC(C)C)c(=O)n(C)c3nc12,> 11.4 µg/mL,0.342 µg/mL,> 11.4 µg/mL,0%,3.29 µg/mL,> 11.4 µg/mL,20%,0%
O=C(CSc1ccc(-c2ccc(-n3cccn3)cc2)nn1)Nc1ccc2c(c1)OCO2,> 12.9 µg/mL,> 12.9 µg/mL,0.419 µg/mL,0%,> 12.9 µg/mL,> 12.9 µg/mL,13.3%,0%
CS(=O)(=O)NCC(c1ccco1)S(=O)(=O)c1ccc(Cl)cc1 (centres undefined),0.513 µg/mL,10.9 µg/mL,> 10.9 µg/mL,33.33%,> 10.9 µg/mL,> 10.9 µg/mL,6.7%,0%
O=C(COc1ccccc1)Oc1ccc2nc(N3CCN(c4ccccc4)CC3)sc2c1,9.76 µg/mL,> 13.4 µg/mL,1.96 µg/mL,0%,> 13.4 µg/mL,> 13.4 µg/mL,0%,0%
CCCCN(C)S(=O)(=O)c1ccc(C(=O)N2CCN(c3nc4c(C)ccc(C)c4s3)CC2)cc1,> 15 µg/mL,> 15 µg/mL,0.223 µg/mL,16.67%,> 15 µg/mL,> 15 µg/mL,13.3%,0%
CCCn1/c(=N/C(=O)C2=COCCO2)sc2c(C)ccc(OC)c21,0.89 µg/mL,> 10.5 µg/mL,> 10.5 µg/mL,0%,3.18 µg/mL,> 10.5 µg/mL,20%,0%
COc1ccc(-c2ccc(NS(=O)(=O)c3ccc(Cl)s3)cc2)nn1,> 11.5 µg/mL,> 11.5 µg/mL,1.09 µg/mL,16.67%,> 11.5 µg/mL,> 11.5 µg/mL,0%,0%
CN(C)CCCN(C(=O)/C=C/c1ccccc1)c1nc2ccccc2s1,0.406 µg/mL,0.35 µg/mL,0.39 µg/mL,0%,1.74 µg/mL,3.81 µg/mL,25.05%,100%
CN(C)CCCN(C(=O)c1ccc(Br)s1)c1nc2ccccc2s1,0.791 µg/mL,4.37 µg/mL,> 13.8 µg/mL,0%,5.41 µg/mL,> 13.8 µg/mL,11.35%,0%
O=C(COc1ccc(Cl)cc1Cl)N(Cc1ccccn1)c1nc2ccccc2s1,0.863 µg/mL,> 13.3 µg/mL,4.32 µg/mL,0%,> 13.3 µg/mL,> 13.3 µg/mL,0%,0%
O=C(c1c(F)cccc1F)N(Cc1ccccn1)c1nc2ccccc2s1,0.546 µg/mL,> 11.4 µg/mL,3.7 µg/mL,0%,7.58 µg/mL,2.13 µg/mL,4.601%,0%
